ChEMBL document CHEMBL3351329, “Radiosynthesis and evaluation of an 18F-labeled positron emission tomography (PET) radioligand for metabotropic glutamate receptor subtype 4 (mGlu4)” (J Med Chem, 2014)
The source made the active and inactive calls. No cut-off for these calls is given here.

Columns and labels:
[1] = biological target: Metabotropic glutamate receptor 4 (Rattus norvegicus) (UniProt P31423); experiment: Displacement of [3H]ML128 from rat mGlu4 receptor expressed in CHO cells at 10 uM after 30 mins by liquid scintillation counting analysis; assay type: cell-based
Chain of Metabotropic glutamate receptor 4 (Rattus norvegicus) (P31423 whole entry): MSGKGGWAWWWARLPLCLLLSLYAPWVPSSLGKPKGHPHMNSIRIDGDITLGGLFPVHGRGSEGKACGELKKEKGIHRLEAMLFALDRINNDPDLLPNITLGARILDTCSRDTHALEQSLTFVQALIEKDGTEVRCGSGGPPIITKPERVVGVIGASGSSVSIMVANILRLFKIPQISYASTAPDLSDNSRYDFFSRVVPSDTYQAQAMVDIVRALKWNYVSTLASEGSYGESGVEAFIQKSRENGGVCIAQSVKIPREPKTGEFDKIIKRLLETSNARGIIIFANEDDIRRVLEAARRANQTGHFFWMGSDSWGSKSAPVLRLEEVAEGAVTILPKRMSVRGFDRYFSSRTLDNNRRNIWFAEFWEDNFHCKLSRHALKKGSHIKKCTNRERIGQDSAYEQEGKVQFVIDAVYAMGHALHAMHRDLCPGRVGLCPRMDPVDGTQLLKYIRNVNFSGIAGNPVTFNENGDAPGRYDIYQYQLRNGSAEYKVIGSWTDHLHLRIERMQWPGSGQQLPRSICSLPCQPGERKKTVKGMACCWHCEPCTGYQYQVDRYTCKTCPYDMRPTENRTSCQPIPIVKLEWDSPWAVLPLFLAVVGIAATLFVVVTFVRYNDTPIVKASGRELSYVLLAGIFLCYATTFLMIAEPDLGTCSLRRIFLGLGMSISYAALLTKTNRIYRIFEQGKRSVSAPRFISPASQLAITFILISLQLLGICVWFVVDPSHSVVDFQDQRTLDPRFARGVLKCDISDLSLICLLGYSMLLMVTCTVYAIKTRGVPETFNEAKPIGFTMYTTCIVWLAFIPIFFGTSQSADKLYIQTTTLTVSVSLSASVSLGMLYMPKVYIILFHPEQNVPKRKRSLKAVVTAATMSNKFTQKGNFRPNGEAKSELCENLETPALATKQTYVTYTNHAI
How it was run: (§1)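 Whole freshly harvested CHO cells stably expressing rat mGlu4 (G418-selected), 50 000 per tube, incubated with 10 nM [3H]1 plus competitor (0.01 nM–10 μM) 30 min at room temperature. Cells pelleted at 4 °C, washed three times with cold medium, lysed in 0.5% NaOH at 56 °C, then counted by liquid scintillation. Nonspecific binding defined with 10 μM unlabeled 1. Triplicates.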

[2] = biological target: Metabotropic glutamate receptor 4 (Rattus norvegicus, UniProt P31423); experiment: Displacement of [3H]ML128 from rat mGlu4 receptor expressed in CHO cells after 30 mins by liquid scintillation counting analysis; assay type: cell-based; how it was run: as §1
Chain of Metabotropic glutamate receptor 4 (P31423 whole entry): as above

[3] = biological target: Metabotropic glutamate receptor 8 (Homo sapiens) (UniProt O00222); experiment: Binding affinity to human mGlu8 receptor
Chain of Metabotropic glutamate receptor 8 (Homo sapiens) (O00222 whole entry): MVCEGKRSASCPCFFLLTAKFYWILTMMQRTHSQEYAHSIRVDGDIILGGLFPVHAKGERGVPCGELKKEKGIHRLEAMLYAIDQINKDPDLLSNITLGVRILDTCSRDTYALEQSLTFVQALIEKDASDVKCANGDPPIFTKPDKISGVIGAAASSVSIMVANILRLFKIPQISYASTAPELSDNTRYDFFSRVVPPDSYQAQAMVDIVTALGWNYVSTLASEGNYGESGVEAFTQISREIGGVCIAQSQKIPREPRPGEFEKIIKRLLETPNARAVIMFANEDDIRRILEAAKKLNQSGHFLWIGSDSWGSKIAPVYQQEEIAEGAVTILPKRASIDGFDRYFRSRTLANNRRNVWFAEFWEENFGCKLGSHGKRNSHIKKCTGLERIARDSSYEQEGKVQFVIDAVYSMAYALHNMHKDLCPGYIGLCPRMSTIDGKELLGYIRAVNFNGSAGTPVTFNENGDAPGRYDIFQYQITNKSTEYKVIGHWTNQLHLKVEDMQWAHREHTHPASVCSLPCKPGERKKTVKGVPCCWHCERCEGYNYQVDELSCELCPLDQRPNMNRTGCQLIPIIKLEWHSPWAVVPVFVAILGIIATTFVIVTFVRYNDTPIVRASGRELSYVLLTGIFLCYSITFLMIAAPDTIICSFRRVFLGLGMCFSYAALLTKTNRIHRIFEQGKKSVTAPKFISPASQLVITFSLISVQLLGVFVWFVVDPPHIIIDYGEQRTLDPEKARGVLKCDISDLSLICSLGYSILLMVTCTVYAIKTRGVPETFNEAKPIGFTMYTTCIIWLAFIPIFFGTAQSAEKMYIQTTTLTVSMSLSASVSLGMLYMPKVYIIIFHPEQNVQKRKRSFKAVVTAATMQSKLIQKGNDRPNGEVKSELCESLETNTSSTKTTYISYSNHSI

[4] = biological target: Metabotropic glutamate receptor 1 (Homo sapiens) (UniProt Q13255); experiment: Activity at human mGlu1 receptor expressed in CHO cells after 45 mins by intracellular inositol phosphates accumulation assay
Chain of Metabotropic glutamate receptor 1 (Homo sapiens) (Q13255 19-1194 limits assumed): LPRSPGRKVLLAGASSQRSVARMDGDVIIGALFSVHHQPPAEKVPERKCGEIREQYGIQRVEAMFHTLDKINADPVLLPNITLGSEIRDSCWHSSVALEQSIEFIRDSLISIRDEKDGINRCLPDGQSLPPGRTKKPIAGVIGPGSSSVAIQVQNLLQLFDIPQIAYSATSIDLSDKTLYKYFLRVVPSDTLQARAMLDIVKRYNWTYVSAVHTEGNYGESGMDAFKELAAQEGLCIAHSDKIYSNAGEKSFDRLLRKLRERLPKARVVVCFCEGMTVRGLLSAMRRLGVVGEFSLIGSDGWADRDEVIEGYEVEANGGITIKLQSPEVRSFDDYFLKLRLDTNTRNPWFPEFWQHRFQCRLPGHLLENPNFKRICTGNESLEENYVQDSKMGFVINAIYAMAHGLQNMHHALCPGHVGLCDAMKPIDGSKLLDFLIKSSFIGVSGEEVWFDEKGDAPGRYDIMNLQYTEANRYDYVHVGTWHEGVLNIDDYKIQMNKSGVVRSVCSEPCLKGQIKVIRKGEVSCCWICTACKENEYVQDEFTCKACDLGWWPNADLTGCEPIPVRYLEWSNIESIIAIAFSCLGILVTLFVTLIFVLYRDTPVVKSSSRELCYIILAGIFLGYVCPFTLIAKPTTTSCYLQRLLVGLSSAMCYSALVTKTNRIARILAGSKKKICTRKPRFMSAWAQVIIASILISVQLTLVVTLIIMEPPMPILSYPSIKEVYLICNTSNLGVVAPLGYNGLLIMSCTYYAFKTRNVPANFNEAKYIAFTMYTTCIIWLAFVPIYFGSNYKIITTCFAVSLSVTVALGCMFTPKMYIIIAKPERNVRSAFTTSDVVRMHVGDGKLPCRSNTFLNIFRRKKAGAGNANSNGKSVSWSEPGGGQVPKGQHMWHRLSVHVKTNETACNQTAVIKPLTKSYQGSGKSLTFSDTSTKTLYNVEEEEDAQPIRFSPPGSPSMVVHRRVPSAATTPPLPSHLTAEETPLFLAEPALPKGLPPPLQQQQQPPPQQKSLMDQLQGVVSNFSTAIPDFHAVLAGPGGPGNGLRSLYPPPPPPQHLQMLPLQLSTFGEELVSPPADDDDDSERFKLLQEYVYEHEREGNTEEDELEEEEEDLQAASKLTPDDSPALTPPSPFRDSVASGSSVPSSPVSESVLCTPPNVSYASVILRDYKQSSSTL

[5] = biological target: Metabotropic glutamate receptor 5 (Homo sapiens) (UniProt P41594); experiment: Activity at human mGlu5 receptor expressed in CHO cells after 45 mins by intracellular inositol phosphates accumulation assay
Chain of Metabotropic glutamate receptor 5 (Homo sapiens) (P41594 21-1212 limits assumed): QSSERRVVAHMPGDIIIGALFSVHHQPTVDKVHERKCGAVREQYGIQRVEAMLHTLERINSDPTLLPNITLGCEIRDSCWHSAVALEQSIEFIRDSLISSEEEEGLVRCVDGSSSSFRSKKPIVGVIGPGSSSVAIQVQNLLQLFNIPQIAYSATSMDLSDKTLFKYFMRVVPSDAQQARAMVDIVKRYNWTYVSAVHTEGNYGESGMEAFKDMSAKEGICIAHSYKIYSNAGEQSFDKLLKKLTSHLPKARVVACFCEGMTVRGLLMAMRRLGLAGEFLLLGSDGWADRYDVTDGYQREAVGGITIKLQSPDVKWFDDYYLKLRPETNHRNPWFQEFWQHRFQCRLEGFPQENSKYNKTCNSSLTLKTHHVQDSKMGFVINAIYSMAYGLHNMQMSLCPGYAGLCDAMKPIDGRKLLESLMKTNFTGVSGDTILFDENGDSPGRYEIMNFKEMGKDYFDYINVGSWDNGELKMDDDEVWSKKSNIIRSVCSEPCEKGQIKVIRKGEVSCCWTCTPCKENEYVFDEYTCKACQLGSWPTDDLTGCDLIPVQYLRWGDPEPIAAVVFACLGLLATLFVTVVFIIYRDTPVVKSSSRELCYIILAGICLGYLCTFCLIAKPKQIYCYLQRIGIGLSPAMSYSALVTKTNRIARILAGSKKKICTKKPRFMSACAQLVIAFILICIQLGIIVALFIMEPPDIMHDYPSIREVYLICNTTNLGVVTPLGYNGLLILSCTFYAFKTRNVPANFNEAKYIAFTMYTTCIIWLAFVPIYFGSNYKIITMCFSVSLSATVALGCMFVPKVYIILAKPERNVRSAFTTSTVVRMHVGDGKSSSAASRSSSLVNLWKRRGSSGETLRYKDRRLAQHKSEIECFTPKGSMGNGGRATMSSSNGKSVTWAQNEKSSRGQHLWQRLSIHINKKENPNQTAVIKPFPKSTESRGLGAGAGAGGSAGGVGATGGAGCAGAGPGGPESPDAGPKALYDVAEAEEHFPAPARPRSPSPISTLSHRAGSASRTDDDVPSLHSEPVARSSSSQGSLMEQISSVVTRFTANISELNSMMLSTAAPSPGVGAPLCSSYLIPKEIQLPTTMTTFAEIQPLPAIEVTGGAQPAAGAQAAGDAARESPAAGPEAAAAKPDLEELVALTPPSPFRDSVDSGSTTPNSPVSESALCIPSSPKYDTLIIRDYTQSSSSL

Striatum [6] = experiment: Drug uptake in Sprague-Dawley rat striatum at 37 MBq, iv after 20 mins by PET imaging analysis; assay type: ADME, organism-based; conditions: in vivo
How it was run: (§2)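 Male Sprague–Dawley rats under 1.0–1.5% isoflurane/nitrous oxide received [18F]3 (37 MBq) via tail-vein catheter. Dynamic PET was acquired for 60 min, followed by CT for anatomy and attenuation correction. Regional brain time–activity curves were generated. For blocking, animals were given iv 5 min before tracer either 2·HCl 10 mg/kg in saline with 10% ethanol and 10% Tween20 (n = 4) or MTEP·HCl 10 mg/kg in 0.9% saline (n = 3).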

Brain [7] = experiment: Drug uptake in Sprague-Dawley rat whole brain at 37 MBq, iv administered 5 mins post N-(3-(difluoromethoxy)phenyl)-2-picolinamide hydrochloride challenge measured after 20 mins by PET imaging analysis; assay type: ADME, organism-based; conditions: in vivo; how it was run: as §2
Brain [8] = experiment: Drug uptake in Sprague-Dawley rat whole brain at 37 MBq, iv administered 5 mins post MTEP.HCl challenge measured after 20 mins by PET imaging analysis; assay type: ADME, organism-based; conditions: in vivo; how it was run: as §2
[9] = Drug metabolism in iv dosed Sprague-Dawley rat blood after 5 mins; assay type: ADME, organism-based; conditions: read-out: Drug metabolism
[10] = test system: Striatum (Macaca mulatta); experiment: Drug uptake in rhesus monkey striatum at 189 MBq, iv after 20 mins by PET imaging analysis; conditions: in vivo
Hippocampus [11] = experiment: Drug uptake in Sprague-Dawley rat hippocampus at 37 MBq, iv administered 5 mins post N-(3-(difluoromethoxy)phenyl)-2-picolinamide hydrochloride challenge measured after 20 mins by PET imaging analysis; assay type: ADME, organism-based; conditions: in vivo; how it was run: as §2
[12] = test system: Cerebellum (Macaca mulatta); experiment: Drug uptake in rhesus monkey cerebellum at 189 MBq, iv after 3 mins by PET imaging analysis; conditions: in vivo, 0.05 h
Cerebellum [13] = experiment: Drug uptake in Sprague-Dawley rat cerebellum at 37 MBq, iv after 20 mins by PET imaging analysis; assay type: ADME, organism-based; conditions: in vivo; how it was run: as §2
Macaca mulatta = experiment: Drug uptake in rhesus monkey hippocampus at 189 MBq, iv after 40 mins by PET imaging analysis; conditions: in vivo
[14] = test system: Cerebellum (Macaca mulatta); experiment: Drug uptake in rhesus monkey cerebellum at 189 MBq, iv after 20 mins by PET imaging analysis; conditions: in vivo
Cortex [15] = experiment: Drug uptake in Sprague-Dawley rat cortex at 37 MBq, iv administered 5 mins post MTEP.HCl challenge measured after 20 mins by PET imaging analysis; assay type: ADME, organism-based; conditions: in vivo; how it was run: as §2
Thalamus [16] = experiment: Drug uptake in Sprague-Dawley rat thalamus at 37 MBq, iv administered 5 mins post N-(3-(difluoromethoxy)phenyl)-2-picolinamide hydrochloride challenge measured after 20 mins by PET imaging analysis; assay type: ADME, organism-based; conditions: in vivo; how it was run: as §2
Striatum [17] = experiment: Drug uptake in Sprague-Dawley rat striatum at 37 MBq, iv administered 5 mins post N-(3-(difluoromethoxy)phenyl)-2-picolinamide hydrochloride challenge measured after 20 mins by PET imaging analysis; assay type: ADME, organism-based; conditions: in vivo; how it was run: as §2
[18] = test system: Hippocampus (Macaca mulatta); experiment: Drug uptake in rhesus monkey hippocampus at 189 MBq, iv after 20 mins by PET imaging analysis; conditions: in vivo
Cerebellum [19] = experiment: Drug uptake in Sprague-Dawley rat cerebellum at 37 MBq, iv administered 5 mins post MTEP.HCl challenge measured after 20 mins by PET imaging analysis; assay type: ADME, organism-based; conditions: in vivo; how it was run: as §2
Hippocampus [20] = experiment: Drug uptake in Sprague-Dawley rat hippocampus at 37 MBq, iv after 20 mins by PET imaging analysis; assay type: ADME, organism-based; conditions: in vivo; how it was run: as §2
Cortex [21] = experiment: Drug uptake in Sprague-Dawley rat cortex at 37 MBq, iv after 20 mins by PET imaging analysis; assay type: ADME, organism-based; conditions: in vivo; how it was run: as §2
Cortex [22] = experiment: Drug uptake in Sprague-Dawley rat cortex at 37 MBq, iv administered 5 mins post N-(3-(difluoromethoxy)phenyl)-2-picolinamide hydrochloride challenge measured after 20 mins by PET imaging analysis; assay type: ADME, organism-based; conditions: in vivo; how it was run: as §2
Cerebellum [23] = experiment: Drug uptake in Sprague-Dawley rat cerebellum at 37 MBq, iv administered 5 mins post N-(3-(difluoromethoxy)phenyl)-2-picolinamide hydrochloride challenge measured after 20 mins by PET imaging analysis; assay type: ADME, organism-based; conditions: in vivo; how it was run: as §2
[24] = test system: Thalamus (Macaca mulatta); experiment: Drug uptake in rhesus monkey thalamus at 189 MBq, iv after 20 mins by PET imaging analysis; conditions: in vivo
[25] = test system: Hippocampus (Macaca mulatta); experiment: Drug uptake in rhesus monkey hippocampus at 189 MBq, iv after 3 mins by PET imaging analysis; conditions: in vivo, 0.05 h
Hippocampus [26] = experiment: Drug uptake in Sprague-Dawley rat hippocampus at 37 MBq, iv administered 5 mins post MTEP.HCl challenge measured after 20 mins by PET imaging analysis; assay type: ADME, organism-based; conditions: in vivo; how it was run: as §2
[27] = test system: Striatum (Macaca mulatta); experiment: Drug uptake in rhesus monkey striatum at 189 MBq, iv after 40 mins by PET imaging analysis; conditions: in vivo
Striatum [28] = experiment: Drug uptake in Sprague-Dawley rat striatum at 37 MBq, iv administered 5 mins post MTEP.HCl challenge measured after 20 mins by PET imaging analysis; assay type: ADME, organism-based; conditions: in vivo; how it was run: as §2
Thalamus [29] = experiment: Drug uptake in Sprague-Dawley rat thalamus at 37 MBq, iv administered 5 mins post MTEP.HCl challenge measured after 20 mins by PET imaging analysis; assay type: ADME, organism-based; conditions: in vivo; how it was run: as §2
Brain [30] = experiment: Drug uptake in Sprague-Dawley rat whole brain at 37 MBq, iv after 20 mins by PET imaging analysis; assay type: ADME, organism-based; conditions: in vivo; how it was run: as §2
[31] = Drug uptake in rhesus monkey cerebellum at 189 MBq, iv after 40 mins by PET imaging analysis; conditions: in vivo
[32] = test system: Thalamus (Macaca mulatta); experiment: Drug uptake in rhesus monkey thalamus at 189 MBq, iv after 40 mins by PET imaging analysis; conditions: in vivo
[33] = test system: Striatum (Macaca mulatta); experiment: Drug uptake in rhesus monkey striatum at 189 MBq, iv after 3 mins by PET imaging analysis; conditions: in vivo, 0.05 h
[34] = test system: Thalamus (Macaca mulatta); experiment: Drug uptake in rhesus monkey thalamus at 189 MBq, iv after 3 mins by PET imaging analysis; conditions: in vivo, 0.05 h
Thalamus [35] = experiment: Drug uptake in Sprague-Dawley rat thalamus at 37 MBq, iv after 20 mins by PET imaging analysis; assay type: ADME, organism-based; conditions: in vivo; how it was run: as §2
[36] = Drug metabolism in iv dosed rhesus monkey blood after 5 mins; conditions: in vivo

For `O=C(Nc1cccc(OC(F)F)c1)c1ccccn1`, which inhibition [1] is on record?
The inhibition was 99.1%.

What does the source list for `O=C(Nc1ccc(N2C(=O)c3cccc(I)c3C2=O)c(Cl)c1)c1ccccn1`?
inhibition [1]: 96%; IC50 ([2]; read-out: IC50): 26.3 nM; IC50 ([2]; read-out: pIC50 (converted)): 29.5 nM

For `COc1cc(NC(=O)c2ccccn2)ccc1Cl`, which inhibition [1] is on record?
The inhibition was 100%.

For `O=C(Nc1ccc(N2C(=O)c3cccc(Br)c3C2=O)c(Cl)c1)c1ccccn1`, which inhibition [1] is on record?
Its inhibition is 96.6%.

And the IC50 ([2]; read-out: IC50)?
Its IC50 is 11.8 nM.

With `O=C(Nc1ccc(N2C(=O)c3cccc(F)c3C2=O)c(Cl)c1)c1ccccn1` as the molecule, how does the Activity [3] read?
Its Activity is “Active”.

And the Activity [4]?
Its Activity is “Active”.

What about the inhibition [1] of the same molecule?
The inhibition was 99.4%.

And the IC50 ([2]; read-out: IC50)?
The IC50 was 5.1 nM.

And the Activity [5]?
The Activity was “Active”.

For `Cc1cccc2c1C(=O)N(c1ccc(NC(=O)c3ccccn3)cc1Cl)C2=O`, which inhibition [1] is on record?
The inhibition was 99.4%.

What about the IC50 ([2]; read-out: IC50) of the same molecule?
Its IC50 is 4.2 nM.

Which Drug uptake (Striatum [6]) does the source give for `O=C(Nc1ccc(N2C(=O)c3cccc([18F])c3C2=O)c(Cl)c1)c1ccccn1` here?
Its Drug uptake is “Active”.

And the Drug uptake (Brain [7])?
Its Drug uptake is “Active”.

And the Drug uptake (Brain [8])?
Its Drug uptake is “Active”.

And the metabolised at 5 min [9]?
Its metabolised at 5 min is 90%.

What about the Drug uptake [10] of the same molecule?
Its Drug uptake is 50%.

What about the Drug uptake (Hippocampus [11]) of the same molecule?
Its Drug uptake is “Active”.

What about the Drug uptake [12] of the same molecule?
The Drug uptake was “Active”.

What about the Drug uptake (Cerebellum [13]) of the same molecule?
Its Drug uptake is “Active”.

What about the Drug uptake (Macaca mulatta) of the same molecule?
Its Drug uptake is “Active”.

What about the Drug uptake [14] of the same molecule?
Its Drug uptake is 50%.

And the Drug uptake (Cortex [15])?
The Drug uptake was “Active”.

And the Drug uptake (Thalamus [16])?
Its Drug uptake is “Active”.

What about the Drug uptake (Striatum [17]) of the same molecule?
Its Drug uptake is “Active”.

And the Drug uptake [18]?
Its Drug uptake is 50%.

And the Drug uptake (Cerebellum [19])?
Its Drug uptake is “Active”.

What about the Drug uptake (Hippocampus [20]) of the same molecule?
Its Drug uptake is “Active”.

What about the Drug uptake (Cortex [21]) of the same molecule?
The Drug uptake was “Active”.

And the Drug uptake (Cortex [22])?
Its Drug uptake is “Active”.

What about the Drug uptake (Cerebellum [23]) of the same molecule?
Its Drug uptake is “Active”.

What about the Drug uptake [24] of the same molecule?
The Drug uptake was 50%.

And the Drug uptake [25]?
The Drug uptake was “Active”.

And the Drug uptake (Hippocampus [26])?
The Drug uptake was “Active”.

And the Drug uptake [27]?
Its Drug uptake is “Active”.

What about the Drug uptake (Striatum [28]) of the same molecule?
The Drug uptake was “Active”.

What about the Drug uptake (Thalamus [29]) of the same molecule?
The Drug uptake was “Active”.

What about the Drug uptake (Brain [30]) of the same molecule?
Its Drug uptake is “Active”.

What about the Drug uptake [31] of the same molecule?
The Drug uptake was “Active”.

And the Drug uptake [32]?
The Drug uptake was “Active”.

What about the Drug uptake [33] of the same molecule?
The Drug uptake was “Active”.

What about the Drug uptake [34] of the same molecule?
The Drug uptake was “Active”.

What about the Drug uptake (Thalamus [35]) of the same molecule?
The Drug uptake was “Active”.

And the Stability [36]?
The Stability was “Unstable”.
